# Calls of active or inactive are those of the source. The rule behind the calls is not given here.
# Tests used:
# Poliovirus 1 [1] = test: Antiviral activity against Polio virus 1 Pfizer vaccine in african green monkey BSC1 cells assessed as excess radius from disk edge at 20 ug/disk; format: functional, organism-based; conditions: BSC-1
# Outline: (§1)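 Disc assay on BSC cell monolayers (ATCC CCL 26) infected with the Pfizer vaccine strain of poliovirus, with the virus grown on BSC cells. Scored by the radius of the antiviral/cytotoxic zone beyond the disc edge: 2+ = 2-4 mm, 3+ = 4-6 mm, ww = zone over the whole well.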
# P388 = test: Cytotoxicity against mouse P388 cells; format: functional, cell-based
# Outline: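 P-388 leukemia line (ATCC CCL 46). The value is the sample concentration, in ng/ml, that reduces cell growth by 50%.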
# Amorphotheca resinae [2] = test: Antimicrobial activity against Cladosporium resinae assessed per disk; format: functional
# Pseudomonas aeruginosa = test: Antimicrobial activity against Pseudomonas aeruginosa assessed per disk; format: functional
# Human alphaherpesvirus 1 [3] = test: Antiviral activity against Herpes simplex virus (type 1 / strain F) ATCC VR 733 in african green monkey BSC1 cells assessed as excess radius from disk edge at 20 ug/disk; format: functional, organism-based; conditions: BSC-1
# Outline: (§2)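 Disc assay of herpes simplex type I (strain F, ATCC VR 733) on a BSC cell line (ATCC CCL 26). The antiviral zone is scored as excess radius from the disc edge: 2+ = 2-4 mm, 3+ = 4-6 mm, ww = zone over the whole well.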
# Escherichia coli = test: Antimicrobial activity against Escherichia coli assessed per disk; format: functional
# Candida albicans [4] = test: Antimicrobial activity against Candida albicans assessed per disk; format: functional
# [5] = test system: Trichophyton mentagrophytes; test: Antimicrobial activity against Trichophyton mentagrophytes assessed per disk; format: functional
# Bacillus subtilis [6] = test: Antimicrobial activity against Bacillus subtilis assessed per disk; format: functional
# [7] = Cytotoxicity against african green monkey BSC1 cells at 20 ug/disk; format: cell-based; conditions: chlorocebus aethiops, bsc-1
# Outline: (§3)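 Cytotoxic zone around the disc on a BSC monolayer (ATCC CCL 26), scored as excess radius beyond the disc edge: 2+ = 2-4 mm, 3+ = 4-6 mm, ww = zone over the whole well.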
# Human alphaherpesvirus 1 [8] = test: Antiviral activity against Herpes simplex virus (type 1 / strain F) ATCC VR 733 in african green monkey BSC1 cells assessed as excess radius from disk edge at 0.5 ug/disk; format: functional, BSC-1; conditions: Human alphaherpesvirus 1, Strain F ATCC VR 733; read-out: IZ; outline: as §2
# [9] = Cytotoxicity against african green monkey BSC1 cells at 0.5 ug/disk; format: cell-based; conditions: chlorocebus aethiops, bsc-1; outline: as §3
# Poliovirus 1 [10] = test: Antiviral activity against Polio virus 1 Pfizer vaccine in african green monkey BSC1 cells assessed as excess radius from disk edge at 0.5 ug/disk; format: functional, BSC-1; conditions: Enterovirus C; read-out: IZ; outline: as §1
# Poliovirus 1 [11] = test: Antiviral activity against Polio virus 1 Pfizer vaccine in african green monkey BSC1 cells assessed as excess radius from disk edge at 0.4 ug/disk; format: functional, organism-based; conditions: BSC-1; outline: as §1
# Human alphaherpesvirus 1 [12] = test: Antiviral activity against Herpes simplex virus (type 1 / strain F) ATCC VR 733 in african green monkey BSC1 cells assessed as excess radius from disk edge at 0.4 ug/disk; format: functional, organism-based; conditions: BSC-1; outline: as §2
# [13] = Cytotoxicity against african green monkey BSC1 cells at 2 ug/disk; format: cell-based; conditions: chlorocebus aethiops, bsc-1; outline: as §3
# [14] = Cytotoxicity against african green monkey BSC1 cells at 0.4 ug/disk; format: cell-based; conditions: chlorocebus aethiops, bsc-1; outline: as §3
# Human alphaherpesvirus 1 [15] = test: Antiviral activity against Herpes simplex virus (type 1 / strain F) ATCC VR 733 in african green monkey BSC1 cells assessed as excess radius from disk edge at 10 ug/disk; format: functional, organism-based; conditions: BSC-1; outline: as §2
# [16] = Cytotoxicity against african green monkey BSC1 cells at 40 ug/disk; format: cell-based; conditions: chlorocebus aethiops, bsc-1; outline: as §3
# [17] = Cytotoxicity against african green monkey BSC1 cells at 10 ug/disk; format: cell-based; conditions: chlorocebus aethiops, bsc-1; outline: as §3
# Human alphaherpesvirus 1 [18] = test: Antiviral activity against Herpes simplex virus (type 1 / strain F) ATCC VR 733 in african green monkey BSC1 cells assessed as excess radius from disk edge at 40 ug/disk; format: functional, BSC-1; conditions: Human alphaherpesvirus 1, Strain F ATCC VR 733; read-out: IZ; outline: as §2
# Human alphaherpesvirus 1 [19] = test: Antiviral activity against Herpes simplex virus (type 1 / strain F) ATCC VR 733 in african green monkey BSC1 cells assessed as excess radius from disk edge at 2 ug/disk; format: functional, BSC-1; conditions: Human alphaherpesvirus 1, Strain F ATCC VR 733; read-out: IZ; outline: as §2
# [20] = Cytotoxicity against african green monkey BSC1 cells at 1 ug/disk; format: cell-based; conditions: chlorocebus aethiops, bsc-1; outline: as §3
# Human alphaherpesvirus 1 [21] = test: Antiviral activity against Herpes simplex virus (type 1 / strain F) ATCC VR 733 in african green monkey BSC1 cells assessed as excess radius from disk edge at 1 ug/disk; format: functional, organism-based; conditions: BSC-1; outline: as §2
# [22] = Cytotoxicity against african green monkey BSC1 cells at 5 ug/disk; format: cell-based; conditions: chlorocebus aethiops, bsc-1; outline: as §3
# Human alphaherpesvirus 1 [23] = test: Antiviral activity against Herpes simplex virus (type 1 / strain F) ATCC VR 733 in african green monkey BSC1 cells assessed as excess radius from disk edge at 5 ug/disk; format: functional, BSC-1; conditions: Human alphaherpesvirus 1, Strain F ATCC VR 733; read-out: IZ; outline: as §2
# Candida albicans [24] = test: Antimicrobial activity against Candida albicans at 30 ug; format: functional; conditions: read-out: IZ
# Bacillus subtilis [25] = test: Antimicrobial activity against Bacillus subtilis at 30 ug; format: functional; conditions: read-out: IZ
# [26] = test system: Trichophyton mentagrophytes; test: Antimicrobial activity against Trichophyton mentagrophytes at 100 units; format: functional, organism-based
# Amorphotheca resinae [27] = test: Antimicrobial activity against Cladosporium resinae at 100 units; format: functional, organism-based
Molecule,inhibition zone (IZ) (Poliovirus 1 [1]),IC50 (P388),MIC (Amorphotheca resinae [2]),MIC (Pseudomonas aeruginosa),inhibition zone (IZ) (Human alphaherpesvirus 1 [3]),MIC (Escherichia coli),MIC (Candida albicans [4]),MIC [5],MIC (Bacillus subtilis [6]),inhibition zone (IZ) [7],other results
CCc1nccc2c1[nH]c1c(O)cccc12,inactive,> 12.5 mg/L,>60 µg,>60 µg,inactive,30 µg,30 µg,30 µg,30 µg,Not Active,
C=Cc1nccc2c1[nH]c1c(O)cccc12,,,3.7 µg,>60 µg,,>60 µg,15 µg,0.45 µg,7.5 µg,,zone of inhibition at 0.5 µg/disc (Human alphaherpesvirus 1 [8]): 1 mm; inhibition zone (IZ) [9]: 2 mm; zone of inhibition at 0.5 µg/disc (Poliovirus 1 [10]): 1 mm; inhibition zone (IZ) (Poliovirus 1 [11]): inactive; inhibition zone (IZ) (Human alphaherpesvirus 1 [12]): inactive; inhibition zone (IZ) [13]: Active; inhibition zone (IZ) [14]: Not Active
CCc1nccc2c1[nH]c1c(OC)cccc12,inactive,> 12.5 mg/L,>60 µg,>60 µg,inactive,>60 µg,7.5 µg,7.5 µg,>60 µg,Not Active,
CCCc1nccc2c1[nH]c1ccccc12,,25 mg/L,>120 µg,>60 µg,inactive,>120 µg,>120 µg,15 µg,>120 µg,Not Active,
C=Cc1nccc2c1[nH]c1ccccc12,,0.1 mg/L,0.9 µg,>60 µg,,30 µg,1.9 µg,0.1 µg,1.9 µg,,zone of inhibition at 0.5 µg/disc (Human alphaherpesvirus 1 [8]): 1 mm; inhibition zone (IZ) [9]: 2 mm; inhibition zone (IZ) (Human alphaherpesvirus 1 [12]): inactive; inhibition zone (IZ) [13]: Active; inhibition zone (IZ) [14]: Not Active
CC(C)c1nccc2c1[nH]c1ccccc12,,13 mg/L,15 µg,>60 µg,inactive,>120 µg,1.9 µg,0.45 µg,7.5 µg,Not Active,
CC1NC(C(=O)O)Cc2c1[nH]c1ccccc21 (stereo not drawn),inactive,> 125 mg/L,>60 µg,>60 µg,inactive,>60 µg,>60 µg,>60 µg,>60 µg,Not Active,
CCCCCCc1nccc2c1[nH]c1ccccc12,,9 mg/L,7.5 µg,>60 µg,,>60 µg,>60 µg,1.9 µg,>60 µg,,inhibition zone (IZ) (Human alphaherpesvirus 1 [15]): inactive; inhibition zone (IZ) [16]: 1 mm; inhibition zone (IZ) [17]: 1 mm; zone of inhibition at 40 µg/disc (Human alphaherpesvirus 1 [18]): 1 mm
C=Cc1nccc2c1[nH]c1c(OC)cccc12,,0.1 mg/L,15 µg,>60 µg,,>60 µg,7.5 µg,0.45 µg,7.5 µg,,zone of inhibition at 0.5 µg/disc (Human alphaherpesvirus 1 [8]): 1 mm; inhibition zone (IZ) [9]: 1 mm; inhibition zone (IZ) (Human alphaherpesvirus 1 [12]): inactive; zone of inhibition at 2 µg/disc (Human alphaherpesvirus 1 [19]): 1 mm; inhibition zone (IZ) [13]: 2 mm; inhibition zone (IZ) [14]: Not Active
CCc1ncc(S(C)(=O)=O)c2c1[nH]c1ccccc12,,> 12.5 mg/L,>60 µg,>60 µg,inactive,>60 µg,>60 µg,30 µg,30 µg,Not Active,
C=Cc1nccc2c1[nH]c1c(OC(C)=O)cccc12,,0.65 mg/L,>60 µg,>60 µg,,>60 µg,15 µg,0.9 µg,7.5 µg,,inhibition zone (IZ) [20]: Not Active; inhibition zone (IZ) (Human alphaherpesvirus 1 [21]): inactive; inhibition zone (IZ) [13]: Active; inhibition zone (IZ) [22]: 2 mm; zone of inhibition at 5 µg/disc (Human alphaherpesvirus 1 [23]): 1 mm; Activity [7]: Active
O=C(N[C@H](CO)[C@H](O)c1ccc([N+](=O)[O-])cc1)C(Cl)Cl [CHLORAMPHENICOL],,,,,,,,,,,zone of inhibition at 30 µg/disc (Candida albicans [24]): 8 mm; zone of inhibition at 30 µg/disc (Bacillus subtilis [25]): 12 mm
c1ccc2c(c1)[nH]c1cnccc12 [NORHARMANE],inactive,25 mg/L,15 µg,>60 µg,inactive,3.7 µg,1.9 µg,0.9 µg,7.5 µg,Not Active,
Cc1nccc2c1[nH]c1ccccc12 [HARMAN],inactive,25 mg/L,15 µg,>60 µg,inactive,60 µg,1.9 µg,3.7 µg,7.5 µg,Not Active,
NYSTATIN,,,,,,,,,,,inhibition zone (IZ) [26]: 4 mm; inhibition zone (IZ) (Amorphotheca resinae [27]): 12 mm
CCc1nccc2c1[nH]c1ccccc12,inactive,25 mg/L,30 µg,>60 µg,inactive,>120 µg,1.9 µg,1.9 µg,7.5 µg,Not Active,
COC(=O)C1Cc2c([nH]c3ccccc23)C(C)N1 (stereo not drawn),inactive,120 mg/L,>60 µg,>60 µg,inactive,>60 µg,7.5 µg,>60 µg,>60 µg,Not Active,

# Source: ChEMBL document CHEMBL1158972, “New cytotoxic beta-carboline alkaloids from the marine bryozoan, Cribricellina cribraria” (J Nat Prod, 1991)
